A selection: hits, their analogues and other compounds. The true share with any hit is near 5.9%.
GASC1 inh: KDM4C (human) demethylase inhibition; Q9H3R0; GST-KDM4C 2-372, H3K9me3 peptide, LANCE TR-FRET; inhibition, % at 12.5 µM; actives 0.15% (n = 96,000); AID 720574;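 active = mean replicate inhibition above about 25%, with at least 55% of replicates also reaching it, limit read from the data, passing the limit was not always enough; inconclusive = only one of those two conditions met; inactive = neither condition met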
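System – N-terminal GST-fused human GASC-1 (KDM4C) fragment, residues 2-372 · Input – enzyme final amount 10 nM · Technique – LANCE TR-FRET, Eu antibody, ULight-streptavidin, EDTA, ex 340 nm, em 618/671 nm · Medium – HEPES buffer, pH 7.5, plus ascorbate · Incubation – enzyme reaction 30 min, then detection 60 min, both room temperature · Reagent – H3K9me3 peptide with Fe(II)/2OG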
IDH1 mut inh: inhibitors of human IDH1 R132H; O75874; IDH1 R132H reductase, diaphorase/resazurin fluorescence, 60 min; inhibition, % at 10 µM; actives 0.18% (n = 70,000); in the data active = inhibition above about 34%; inconclusive = no clear call, values can overlap the other calls; inactive = below about 11%;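 note: 0% = DMSO and 100% = no enzyme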
Target sequence (O75874 whole entry R132H): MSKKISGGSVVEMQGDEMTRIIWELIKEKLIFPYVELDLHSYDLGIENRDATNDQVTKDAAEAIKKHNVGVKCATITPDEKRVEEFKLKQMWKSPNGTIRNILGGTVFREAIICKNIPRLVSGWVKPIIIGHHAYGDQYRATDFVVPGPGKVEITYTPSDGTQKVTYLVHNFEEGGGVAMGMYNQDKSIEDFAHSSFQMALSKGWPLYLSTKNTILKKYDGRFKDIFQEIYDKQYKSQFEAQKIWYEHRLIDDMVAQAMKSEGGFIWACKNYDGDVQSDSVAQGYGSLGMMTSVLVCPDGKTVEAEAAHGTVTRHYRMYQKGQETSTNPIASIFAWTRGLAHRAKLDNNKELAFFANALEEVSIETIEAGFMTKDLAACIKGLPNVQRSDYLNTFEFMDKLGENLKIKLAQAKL
Pf Dd2 growth: inhibitors of Plasmodium falciparum Dd2 growth | activity change, % at 10 µM | P. falciparum Dd2 growth, SYBR Green, 72 h; active compounds read low | AID 1159554 | actives 2.3% (n = 94,000); in the data active = activity change below about -80%; inconclusive = no clear call, values can overlap the other calls
T cruzi growth: T. cruzi proliferation inhibition | T. cruzi beta-gal in NIH3T3, GalScreen luminescence, 90 h | actives 5.9% (n = 77,000) | AID 624255 | inhibition, % at 8.34 µM;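 active = mean inhibition above about 93%, with at least 55% of replicates each passing it, limit read from the data, passing the limit was not always enough; inconclusive = only one of those two conditions holds; inactive = neither condition holds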
Starred values were filed as active, the others as inactive; ? = inconclusive; . = not tested or not shown; ! = repeats disagree.

SMILES	GASC1 inh	IDH1 mut inh	Pf Dd2 growth	T cruzi growth
COc1ccccc1C#Cc1ccc2c(c1)[C@@H]1NCC[C@@H]1[C@H](CO)N2	0	.	-90*	.
O=C(Nc1ccc2c(c1)[C@@H]1C[C@H](CC(=O)N3CCc4ccccc4C3)O[C@H](CO)[C@@H]1O2)Nc1ccccc1F	-2	0	-52	.
COc1cccc(NC(=O)N[C@H]2CC[C@H](CC(=O)N3CCOCC3)O[C@@H]2CO)c1	0	0	-1	-26
COc1ccc(S(=O)(=O)N(C)C[C@@H]2Oc3cc(C#CC4CCCCC4)ccc3S(=O)(=O)N([C@H](C)CO)C[C@H]2C)cc1	-1	.	-86*	39
C[C@H]1CN([C@@H](C)CO)C(=O)CCCn2nncc2CO[C@@H]1CN(C)C(=O)Nc1ccc(N2CCCCC2)cc1	1	.	-90*!	8
C[C@@H]1CCCCO[C@H](CN(C)Cc2ccc(C(F)(F)F)cc2)[C@@H](C)CN([C@@H](C)CO)C(=O)c2cc(NC(=O)Cc3ccccc3)ccc2O1	-1	.	-89*	6
COc1ccc(C#Cc2ccc3c(c2)[C@@H]2[C@@H](CCN2S(=O)(=O)c2ccccc2F)[C@@H](CO)N3C)cc1	48*	.	-21	26
N#Cc1cccc(-c2ccc3c(c2)[C@H]2[C@H](CCN2Cc2ccncc2)[C@@H](CO)N3)c1	6	.	-89*	.
Cc1ccc(S(=O)(=O)Nc2ccc3c(c2)C(=O)N([C@@H](C)CO)C[C@@H](C)[C@@H](CN(C)Cc2ccc(C(F)(F)F)cc2)OCCCC[C@H](C)O3)cc1	0	1	-81*	.
N#C[C@H]1[C@H](c2ccc(C#Cc3ccccc3F)cc2)[C@H](CO)N1C(=O)c1cccnc1	-2	.	-87*	91
COc1ccc(NC(=O)N(C)C[C@H]2OCCCC[C@@H](C)Oc3ccc(NC(=O)Nc4ccc(C(F)(F)F)cc4)cc3C(=O)N([C@@H](C)CO)C[C@@H]2C)cc1	5	.	-84*	83
C[C@@H]1CCCCO[C@@H](CN(C)S(=O)(=O)c2cccs2)[C@@H](C)CN([C@@H](C)CO)C(=O)c2cc(NC(=O)Nc3ccc(C(F)(F)F)cc3)ccc2O1	0	1	-87*	84
C[C@@H]1CN([C@H](C)CO)C(=O)c2cccc(NC(=O)Nc3ccccc3)c2O[C@H]1CN(C)Cc1ccc(C(=O)Nc2ccccc2N)cc1	-3	0	-78	91
COc1ccccc1NC(=O)N[C@H]1CC[C@@H](CCNS(=O)(=O)c2ccc(F)cc2)O[C@@H]1CO	-1	0	-4	7
C[C@@H]1CCCCO[C@H](CN(C)C(=O)Nc2cccc3ccccc23)[C@H](C)CN([C@@H](C)CO)C(=O)c2cc(NC(=O)Nc3cccc4ccccc34)ccc2O1	0	.	-22	38
CN(C)CCCNC(=O)C[C@H]1CC[C@@H]2[C@H](COC[C@@H](O)CN2Cc2cccc(C(F)(F)F)c2)O1	1	.	0	78
CC(C)CC#Cc1ccc2c(c1)O[C@H](CN(C)Cc1cncnc1)[C@H](C)CN([C@@H](C)CO)S2(=O)=O	-1	-10	-3	50
C[C@H](CO)N1C[C@H](C)[C@H](CN(C)Cc2ccc(C(F)(F)F)cc2)Oc2c(NC(=O)CCCCCC(=O)Nc3ccccc3N)cccc2C1=O	-1	0	-86*	.
COc1ccccc1CNC(=O)C[C@H]1CC[C@@H]2[C@H](COC[C@@H](O)CN2Cc2ccccc2)O1	0	.	-2	.
CCCNC(=O)[C@H]1[C@H](CO)[C@H]2Cn3c(ccc(C4=CCCC4)c3=O)[C@@H]1N2C(C)=O	5	.	5	-4
CCC(=O)N[C@@H]1CC[C@H](CCn2cc(-c3cccc(OC)c3)nn2)O[C@@H]1CO	29*	0	-20	-41
C[C@@H]1CN([C@H](C)CO)C(=O)c2cccc(NC(=O)CCCCCC(=O)Nc3ccccc3N)c2O[C@@H]1CN(C)Cc1ccc(C(F)(F)F)cc1	-1	0	-92*	.
C[C@@H]1CCCCO[C@H](CN(C)C)[C@H](C)CN([C@@H](C)CO)C(=O)c2cc(NC(=O)Nc3cccc4ccccc34)ccc2O1	-1	-5	-37	74
COc1ccc2c3c(n(C)c2c1)[C@@H](CO)N(S(=O)(=O)c1ccc(C)cc1)CC31CCN(S(=O)(=O)c2ccc(C)cc2)CC1	2	.	-85*	.
C[C@@H]1CN([C@@H](C)CO)C(=O)c2cccc(NC(=O)Nc3ccc(C(F)(F)F)cc3)c2O[C@@H]1CN(C)S(=O)(=O)c1ccc(Cl)cc1	3	0	-67	107*
SMILES	GASC1 inh	IDH1 mut inh	Pf Dd2 growth	T cruzi growth
Cc1ccc(S(=O)(=O)N(C)C[C@@H]2Oc3ccc(NC(=O)CCCCCC(=O)Nc4ccccc4N)cc3CC(=O)N([C@H](C)CO)C[C@@H]2C)cc1	-1	0	-87*	49
CC(C)C#Cc1ccc2c(c1)O[C@H](CN(C)Cc1ccncc1)[C@H](C)CN([C@@H](C)CO)S2(=O)=O	2	6	-35	105*
O=S(=O)(N[C@@H]1CC[C@@H](CCn2cc(-c3ccccc3F)nn2)O[C@@H]1CO)c1ccc(F)cc1	-1	0	-20	-15
C[C@H](O)C#Cc1ccc([C@@H]2[C@@H](CO)N3CCCCN(C(=O)Nc4ccccc4)C[C@@H]23)cc1	0	.	-23	55
CCS(=O)(=O)N1CCC2(CC1)CN(S(=O)(=O)c1cn(C)cn1)[C@H](CO)c1[nH]c3cc(OC)ccc3c12	0	.	12	.
O=C(C[C@@H]1CC[C@@H]2[C@H](COC[C@H](O)CN2Cc2ccccc2)O1)N[C@@H]1CCN(Cc2ccccc2)C1	2	.	-19	77
COc1ccccc1C#Cc1ccc([C@H]2[C@@H](C#N)N(C(=O)C3CCC3)[C@H]2CO)cc1	-1	.	-90*	94
COc1cccc(S(=O)(=O)N(C)C[C@H]2OCc3ccccc3-c3c(n(C)c4ccccc34)C(=O)N([C@@H](C)CO)C[C@H]2C)c1	-3	0	-75	74
COc1cccc(NC(=O)N(C)C[C@H]2OCc3cn(nn3)CCCC(=O)N([C@@H](C)CO)C[C@H]2C)c1	1	-1	0	8
CO[C@H]1CN(C)C(=O)c2cc(NC(=O)c3ccccc3F)ccc2OC[C@H](C)N(C(=O)c2ccccc2F)C[C@H]1C	0	0	-87*	86
Cc1ccc(-c2ccc3c(c2)O[C@@H](CN(C)C(=O)NC(C)C)[C@H](C)CN([C@@H](C)CO)S3(=O)=O)cc1	-2	8	-39	35
C[C@@H]1CN([C@H](C)CO)C(=O)Cc2cc(N(C)C)ccc2O[C@H]1CN(C)Cc1ccc(C(=O)O)cc1	2	3	43	22
